pIC50: −log10 of the molar value.
Legend:
[1] = Half life in dog blood; type: ADME, tissue-based, Canis lupus familiaris
Cytochrome P450 3A4 [2] = target: T1, Cytochrome P450 3A4 (Homo sapiens, UniProt P08684); assay: Inhibition of CYP3A4 using in human liver microsomes using midazolam as substrate after 5 to 15 mins; type: ADME
In short: (§1)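 CYP3A4 inhibition was measured in pooled human liver microsomes using an isozyme-specific probe substrate: midazolam for line 1 and testosterone for line 2.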

[3] = Oral bioavailability in monkey; type: ADME, organism-based, Macaca mulatta; details: rhesus monkey, in vivo
[4] = system: Hemoglobin HbA (Homo sapiens), P69905+P68871 [E7V]; assay: Induction of R-state stabilization of Hb betaGlu6Val mutant in sickle disease patient purified HbS/HbA mixture assessed as change from baseline of partial pressure of O2 at which HbS is 50% saturated with O2 at 500 uM preincubated for 45 mins followed by oxygenation for 10 mins and subsequent deoxygenation by hemoximetry relative to control
In short: (§2)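 Oxygen equilibrium curves were run on a Hemox Analyzer using Hb purified from sickle disease blood (an HbA/HbS mixture) at 25 μM. Compound was tested at 30 μM, or at 500 μM where noted. The read-out was the % change from baseline in the pO2 at which HbS is 50% saturated (Δp50).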

[5] = Oral bioavailability in Sprague-Dawley rat at 7.2 to 120 mg/kg by LC-MS/MS analysis; type: ADME, organism-based; details: in vivo
[6] = Half life in monkey blood; type: ADME, tissue-based, Macaca mulatta; details: rhesus monkey
Cytochrome P450 3A4 [7] = target: T1, Cytochrome P450 3A4; assay: Inhibition of CYP3A4 using in human liver microsomes using testosterone as substrate after 5 to 15 mins; type: ADME; in short: as §1
Cytochrome P450 2C19 [8] = target: T2, Cytochrome P450 2C19 (Homo sapiens, UniProt P33261); assay: Inhibition of CYP2C19 in human liver microsomes using S-Mephentoin as substrate after 5 to 15 mins; type: ADME
In short: (§3)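 Pooled human liver microsomes were incubated with isozyme-specific probe substrates: S-mephenytoin for CYP2C19 and bufuralol for CYP2D6.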

Cytochrome P450 3A4 [9] = target: T1, Cytochrome P450 3A4; assay: Time dependent inhibition of CYP3A4 using in human liver microsomes using midazolam as substrate; type: ADME
Cytochrome P450 3A4 [10] = target: T1, Cytochrome P450 3A4; assay: Time dependent inhibition of CYP3A4 using in human liver microsomes using testosterone as substrate; type: ADME
Cytochrome P450 1A2 = target: T3, Cytochrome P450 1A2 (Homo sapiens, UniProt P05177); assay: Inhibition of CYP1A2 in human liver microsomes using phenacetin as substrate after 5 to 15 mins; type: ADME
T3 sequence (P05177 whole entry): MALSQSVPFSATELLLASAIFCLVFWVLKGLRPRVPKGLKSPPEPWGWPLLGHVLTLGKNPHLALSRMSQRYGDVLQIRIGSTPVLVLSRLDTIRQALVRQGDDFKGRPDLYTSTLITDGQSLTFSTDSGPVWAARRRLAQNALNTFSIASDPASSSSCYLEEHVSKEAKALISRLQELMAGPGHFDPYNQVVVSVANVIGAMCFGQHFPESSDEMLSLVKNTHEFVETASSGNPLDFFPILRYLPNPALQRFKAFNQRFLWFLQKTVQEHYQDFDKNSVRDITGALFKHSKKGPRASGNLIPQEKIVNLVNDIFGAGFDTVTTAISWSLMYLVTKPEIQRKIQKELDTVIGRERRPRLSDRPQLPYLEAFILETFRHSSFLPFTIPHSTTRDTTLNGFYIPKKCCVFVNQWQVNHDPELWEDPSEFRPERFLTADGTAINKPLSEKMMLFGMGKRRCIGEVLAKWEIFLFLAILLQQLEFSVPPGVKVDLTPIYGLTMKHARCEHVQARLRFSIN
In short: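 Pooled human liver microsomes incubated with phenacetin as the CYP1A2-specific probe substrate across a range of test-compound concentrations. IC50 derived from inhibition of probe metabolism.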

Cytochrome P450 2C9 = Cytochrome P450 2C9 (Homo sapiens, UniProt P11712); assay: Inhibition of CYP2C9 in human liver microsomes using tolbutamide as substrate after 5 to 15 mins
Cytochrome P450 2C19 [11] = target: T2, Cytochrome P450 2C19; assay: Time dependent inhibition of CYP2C19 in human liver microsomes using S-Mephentoin as substrate; type: ADME
Homo sapiens = species on record: Homo sapiens; assay: Induction of R-state stabilization of sickle cell Hb betaGlu6Val mutant purified from sickle cell patient assessed as inhibition of KH2PO4-induced polymerization by measuring change from baseline of delay time for onset of polymerization at 75 uM preincubated for 1 hr followed by deoxygenation for …; design: scale not given: the % may be the effect or the level left
[12] = Half life in dog plasma; type: ADME, cell-free, Canis lupus familiaris
[13] = system: Hemoglobin HbA (Homo sapiens), P69905+P68871 [E7V]; assay: Induction of R-state stabilization of Hb betaGlu6Val mutant in sickle disease patient purified HbS/HbA mixture assessed as change from baseline of partial pressure of O2 at which HbS is 50% saturated with O2 at 30 uM preincubated for 45 mins followed by oxygenation for 10 mins and subsequent deoxygenation by hemoximetry relative to control; in short: as §2
[14] = system: Hemoglobin HbA (Homo sapiens), P69905+P68871 [E7V]; assay: Induction of R-state stabilization of Hb betaGlu6Val mutant in sickle cell disease transfused human whole blood assessed as change from baseline of partial pressure of O2 at which HbS is 50% saturated with O2 at 1 mM preincubated for 45 mins followed by 20 mins oxygenation/deoxygenation cycle by hemoximetry relative to control
In short: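 Whole blood from transfused SCD subjects, at 20% hematocrit (Hb 1 mM), was run with compound at 1 mM. Oxygen equilibrium curves were measured by hemoximetry. The value is the % change from baseline in the pO2 giving 50% O2 saturation (Δp50).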

[15] = Ratio of drug level in Sprague-Dawley rat RBC to plasma at 7.2 to 120 mg/kg, po by LC-MS/MS analysis; type: ADME, organism-based; details: red blood cells (RBC) / plasma
[16] = Half life in monkey plasma; type: ADME, cell-free, Macaca mulatta; details: rhesus monkey
Cytochrome P450 2D6 = Cytochrome P450 2D6 (Homo sapiens, UniProt P10635); assay: Inhibition of CYP2D6 in human liver microsomes using bufuralol as substrate after 5 to 15 mins; type: ADME; in short: as §3
Cytochrome P450 2C8 = target: T4, Cytochrome P450 2C8 (Homo sapiens, UniProt P10632); assay: Inhibition of CYP2C8 in human liver microsomes using paclitaxel as substrate after 5 to 15 mins; type: ADME
T4 sequence (P10632 whole entry): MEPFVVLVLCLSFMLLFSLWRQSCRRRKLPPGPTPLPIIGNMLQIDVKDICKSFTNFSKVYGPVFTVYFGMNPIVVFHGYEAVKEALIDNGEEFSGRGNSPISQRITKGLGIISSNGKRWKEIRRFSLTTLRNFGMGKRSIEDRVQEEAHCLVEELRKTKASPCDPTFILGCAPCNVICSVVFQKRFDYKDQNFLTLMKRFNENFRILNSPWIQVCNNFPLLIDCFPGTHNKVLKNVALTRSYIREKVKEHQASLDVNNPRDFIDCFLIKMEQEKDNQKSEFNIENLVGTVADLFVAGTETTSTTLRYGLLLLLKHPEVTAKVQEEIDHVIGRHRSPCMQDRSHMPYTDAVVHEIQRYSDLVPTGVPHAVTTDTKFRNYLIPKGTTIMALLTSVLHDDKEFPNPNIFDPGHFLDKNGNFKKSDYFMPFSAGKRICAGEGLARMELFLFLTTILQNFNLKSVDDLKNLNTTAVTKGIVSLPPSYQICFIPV

Blood = assay: Half life in Sprague-Dawley rat blood at 7.2 to 120 mg/kg, po by LC-MS/MS analysis; type: ADME, organism-based; details: in vivo
Rattus norvegicus = assay: Dose normalized AUC (0 to infinity) in Sprague-Dawley rat at 7.2 to 120 mg/kg, po by LC-MS/MS analysis; type: ADME, organism-based; details: in vivo
In short: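 Rat oral PK: AUC(0–∞) divided by the oral dose, expressed as (ng·h/mL)/(mg/kg).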

[17] = Half life in Sprague-Dawley rat plasma at 7.2 to 120 mg/kg, po by LC-MS/MS analysis; type: ADME, organism-based
[18] = Oral bioavailability in dog; type: ADME, organism-based, Canis lupus familiaris; details: in vivo

T1 sequence (P08684 whole entry): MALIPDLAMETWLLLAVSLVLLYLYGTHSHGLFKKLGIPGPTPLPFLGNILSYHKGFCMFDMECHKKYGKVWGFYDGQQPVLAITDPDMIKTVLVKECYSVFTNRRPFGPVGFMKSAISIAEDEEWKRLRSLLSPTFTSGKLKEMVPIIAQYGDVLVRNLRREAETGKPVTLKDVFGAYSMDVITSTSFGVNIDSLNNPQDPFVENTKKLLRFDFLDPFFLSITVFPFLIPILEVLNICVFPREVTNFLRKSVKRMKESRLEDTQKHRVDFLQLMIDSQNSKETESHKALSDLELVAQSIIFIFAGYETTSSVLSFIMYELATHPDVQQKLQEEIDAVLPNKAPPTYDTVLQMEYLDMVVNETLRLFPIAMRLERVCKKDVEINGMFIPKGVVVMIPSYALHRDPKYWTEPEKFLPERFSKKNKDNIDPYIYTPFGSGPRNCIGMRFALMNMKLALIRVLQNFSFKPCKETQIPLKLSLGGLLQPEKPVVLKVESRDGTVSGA
T2 sequence (P33261 whole entry): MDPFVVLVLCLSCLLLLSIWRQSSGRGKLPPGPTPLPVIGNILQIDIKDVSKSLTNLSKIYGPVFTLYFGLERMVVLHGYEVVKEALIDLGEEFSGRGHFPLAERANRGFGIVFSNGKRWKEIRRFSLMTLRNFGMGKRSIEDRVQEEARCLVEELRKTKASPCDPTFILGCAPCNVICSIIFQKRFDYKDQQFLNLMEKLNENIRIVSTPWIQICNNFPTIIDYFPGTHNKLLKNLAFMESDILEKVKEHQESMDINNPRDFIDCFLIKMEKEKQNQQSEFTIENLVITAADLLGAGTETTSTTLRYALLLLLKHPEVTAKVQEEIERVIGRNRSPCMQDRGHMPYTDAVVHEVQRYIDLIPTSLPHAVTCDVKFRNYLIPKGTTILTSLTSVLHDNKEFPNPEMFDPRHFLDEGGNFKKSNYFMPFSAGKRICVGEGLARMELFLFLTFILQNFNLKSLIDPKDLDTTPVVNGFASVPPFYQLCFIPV
Sequence of Cytochrome P450 2C9 (P11712 whole entry): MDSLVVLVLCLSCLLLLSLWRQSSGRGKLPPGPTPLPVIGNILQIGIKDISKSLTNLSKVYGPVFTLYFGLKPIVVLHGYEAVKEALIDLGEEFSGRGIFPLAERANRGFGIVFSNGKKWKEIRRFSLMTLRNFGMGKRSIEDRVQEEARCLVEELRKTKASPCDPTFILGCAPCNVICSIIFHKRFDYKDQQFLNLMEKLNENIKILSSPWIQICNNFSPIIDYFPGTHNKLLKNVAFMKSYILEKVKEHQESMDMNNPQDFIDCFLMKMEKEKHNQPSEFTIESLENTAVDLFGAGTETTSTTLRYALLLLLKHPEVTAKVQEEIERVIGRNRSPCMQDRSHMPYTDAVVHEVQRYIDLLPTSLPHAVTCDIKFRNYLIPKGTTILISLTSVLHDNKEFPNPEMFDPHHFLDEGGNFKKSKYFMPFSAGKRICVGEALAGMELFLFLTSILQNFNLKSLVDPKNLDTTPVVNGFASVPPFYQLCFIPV
Sequence of Cytochrome P450 2D6 (P10635 whole entry): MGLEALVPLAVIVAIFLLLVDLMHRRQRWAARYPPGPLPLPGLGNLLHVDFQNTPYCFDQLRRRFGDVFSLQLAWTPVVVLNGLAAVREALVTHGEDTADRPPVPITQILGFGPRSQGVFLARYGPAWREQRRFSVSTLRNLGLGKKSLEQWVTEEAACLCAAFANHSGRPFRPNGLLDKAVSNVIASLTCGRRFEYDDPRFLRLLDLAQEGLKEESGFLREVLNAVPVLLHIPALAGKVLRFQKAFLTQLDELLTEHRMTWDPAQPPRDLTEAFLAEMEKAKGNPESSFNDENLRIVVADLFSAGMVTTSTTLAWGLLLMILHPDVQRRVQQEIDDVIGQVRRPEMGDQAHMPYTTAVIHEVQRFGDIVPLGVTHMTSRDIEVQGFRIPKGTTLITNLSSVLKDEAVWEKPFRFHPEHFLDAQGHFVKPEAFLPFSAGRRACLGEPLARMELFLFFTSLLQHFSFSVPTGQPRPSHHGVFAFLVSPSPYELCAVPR

Compound `CC(C)n1nccc1-c1ncccc1COc1cccc(O)c1C=O` [VOXELOTOR] has a half-life [1] of 20 h, a pIC50 (Cytochrome P450 3A4 [2]) of 4.09 and a bioavailability [3] of 36%. For the same compound, the Activity [4] was 2.6%, the bioavailability [5] was 60% and the half-life [6] was 20 h. For the same compound, the pIC50 (Cytochrome P450 3A4 [7]) was 4.90, the pIC50 (Cytochrome P450 2C19 [8]) was 4.70 and the TDI (Cytochrome P450 3A4 [9]) was “Not Active”. The TDI (Cytochrome P450 3A4 [10]) was “Not Active”, the pIC50 (Cytochrome P450 1A2) was 4.23 and the pIC50 (Cytochrome P450 2C9) was 5.07. For the same compound, the TDI (Cytochrome P450 2C19 [11]) was “Not Active”, the Activity (Homo sapiens) was 206% and the half-life [12] was 20 h. For the same compound, the Activity [13] was 72.1%, the Activity [14] was 79.8% and the Kp [15] was 150. For the same compound, the half-life [16] was 20 h, the pIC50 (Cytochrome P450 2D6) was 3.83 and the pIC50 (Cytochrome P450 2C8) was 5.10. For the same compound, the t1/2 (Blood) was 19.1 h, the AUC/dose (Rattus norvegicus) was 326806 ng·h/mL/mg/kg and the half-life [17] was 20 h. It also gave a bioavailability [18] of 37%.
